Reference: ChEMBL document CHEMBL1156878, “New benzoxanthone derivatives as topoisomerase inhibitors and DNA cross-linkers” (Bioorg Med Chem, 2010)
Where a name gives a salt, the structure may show the parent alone. Active and inactive are the calls of the source. The calls are words filed in the database; no cut-off is given here.

What was measured:
[1] = test system: HeLa; assay: Cytotoxicity against human HeLa cells after 48 hrs by MTT assay; format: functional, cell-based
Outline: (§1)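 Cells seeded at 2–4 × 10⁴ per well and held overnight at 37 °C, 5% CO₂, in medium with 10% FBS. On day 2 the medium was replaced with medium holding graded compound concentrations. Absorbance was read at 450 nm and fitted to a four-parameter logistic equation for IC₅₀. Mean ± SD of three experiments, each in triplicate.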

[2] = test system: HT-29; assay: Cytotoxicity against human HT-29 cells after 48 hrs […]; format: functional, cell-based; details: HT-29, 48 h
[3] = test system: DU-145; assay: Cytotoxicity against human DU145 cells after 48 hrs by MTT assay; format: functional, cell-based; details: DU-145, 48 h; outline: as §1
[4] = test system: MDA-MB-231; assay: Cytotoxicity against human MDA-MB-231 cells after 48 hrs by MTT assay; format: functional, cell-based; details: MDA-MB-231, 48 h
Outline: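 Cells seeded at 2–4 × 10⁴ per well and grown overnight in medium with 10% FBS at 37 °C, 5% CO₂. Medium was then replaced with medium holding graded compound concentrations. Absorbance was read at 450 nm and IC50 fitted to a four-parameter logistic equation. Mean of three experiments run in triplicate.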

[5] = test system: HL-60; assay: Cytotoxicity against human HL60 cells after 48 hrs by MTT assay; format: functional, cell-based; details: HL-60, 48 h; outline: as §1
[6] = target: T1, DNA topoisomerase 1 (Homo sapiens) (UniProt P11387); assay: Inhibition of human recombinant topoisomerase 1-mediated pBR322 DNA relaxation at 100 uM by gel electrophoresis
T1 sequence (whole entry): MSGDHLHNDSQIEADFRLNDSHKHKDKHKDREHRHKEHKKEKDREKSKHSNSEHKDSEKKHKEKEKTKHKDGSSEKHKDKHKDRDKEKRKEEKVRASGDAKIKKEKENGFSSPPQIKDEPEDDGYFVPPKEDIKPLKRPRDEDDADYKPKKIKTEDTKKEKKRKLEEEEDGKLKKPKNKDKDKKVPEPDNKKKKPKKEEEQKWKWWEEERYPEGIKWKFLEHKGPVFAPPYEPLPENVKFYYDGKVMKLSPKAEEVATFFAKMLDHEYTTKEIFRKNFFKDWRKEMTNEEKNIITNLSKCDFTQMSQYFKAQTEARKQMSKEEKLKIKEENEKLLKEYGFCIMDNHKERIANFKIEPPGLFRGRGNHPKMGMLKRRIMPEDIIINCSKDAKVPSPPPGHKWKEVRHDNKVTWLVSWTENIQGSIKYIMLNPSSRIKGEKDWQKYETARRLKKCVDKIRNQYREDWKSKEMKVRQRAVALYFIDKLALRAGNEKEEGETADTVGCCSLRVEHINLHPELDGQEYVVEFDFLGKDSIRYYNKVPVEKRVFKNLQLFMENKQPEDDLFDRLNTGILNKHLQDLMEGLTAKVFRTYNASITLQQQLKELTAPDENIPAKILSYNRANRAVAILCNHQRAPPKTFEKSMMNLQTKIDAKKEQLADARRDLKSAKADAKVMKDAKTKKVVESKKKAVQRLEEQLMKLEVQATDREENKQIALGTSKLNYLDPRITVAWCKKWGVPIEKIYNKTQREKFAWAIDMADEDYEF
Outline: (§2)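 Relaxation of 100 ng supercoiled pBR322 by 0.4 units recombinant human topo I, with or without compound (20 mM DMSO stocks), at 37 °C for 30 min. Buffer: 10 mM Tris-HCl pH 7.9, 150 mM NaCl, 0.1% BSA, 1 mM spermidine, 5% glycerol. Run on 1% agarose gel in TAE at 15 V for 7 h, stained with ethidium bromide, bands quantified under UV to give inhibition ratio.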

[7] = target: T1, DNA topoisomerase 1 (Homo sapiens); assay: Inhibition of human recombinant topoisomerase 1-mediated pBR322 DNA relaxation at 20 uM by gel electrophoresis; outline: as §2
[8] = target: DNA topoisomerase 2-alpha (Homo sapiens) (UniProt P11388); assay: Inhibition of human recombinant DNA topoisomerase 2alpha -mediated pBR322 DNA relaxation at 100 uM by gel electrophoresis
Chain of DNA topoisomerase 2-alpha (Homo sapiens) (P11388 whole entry): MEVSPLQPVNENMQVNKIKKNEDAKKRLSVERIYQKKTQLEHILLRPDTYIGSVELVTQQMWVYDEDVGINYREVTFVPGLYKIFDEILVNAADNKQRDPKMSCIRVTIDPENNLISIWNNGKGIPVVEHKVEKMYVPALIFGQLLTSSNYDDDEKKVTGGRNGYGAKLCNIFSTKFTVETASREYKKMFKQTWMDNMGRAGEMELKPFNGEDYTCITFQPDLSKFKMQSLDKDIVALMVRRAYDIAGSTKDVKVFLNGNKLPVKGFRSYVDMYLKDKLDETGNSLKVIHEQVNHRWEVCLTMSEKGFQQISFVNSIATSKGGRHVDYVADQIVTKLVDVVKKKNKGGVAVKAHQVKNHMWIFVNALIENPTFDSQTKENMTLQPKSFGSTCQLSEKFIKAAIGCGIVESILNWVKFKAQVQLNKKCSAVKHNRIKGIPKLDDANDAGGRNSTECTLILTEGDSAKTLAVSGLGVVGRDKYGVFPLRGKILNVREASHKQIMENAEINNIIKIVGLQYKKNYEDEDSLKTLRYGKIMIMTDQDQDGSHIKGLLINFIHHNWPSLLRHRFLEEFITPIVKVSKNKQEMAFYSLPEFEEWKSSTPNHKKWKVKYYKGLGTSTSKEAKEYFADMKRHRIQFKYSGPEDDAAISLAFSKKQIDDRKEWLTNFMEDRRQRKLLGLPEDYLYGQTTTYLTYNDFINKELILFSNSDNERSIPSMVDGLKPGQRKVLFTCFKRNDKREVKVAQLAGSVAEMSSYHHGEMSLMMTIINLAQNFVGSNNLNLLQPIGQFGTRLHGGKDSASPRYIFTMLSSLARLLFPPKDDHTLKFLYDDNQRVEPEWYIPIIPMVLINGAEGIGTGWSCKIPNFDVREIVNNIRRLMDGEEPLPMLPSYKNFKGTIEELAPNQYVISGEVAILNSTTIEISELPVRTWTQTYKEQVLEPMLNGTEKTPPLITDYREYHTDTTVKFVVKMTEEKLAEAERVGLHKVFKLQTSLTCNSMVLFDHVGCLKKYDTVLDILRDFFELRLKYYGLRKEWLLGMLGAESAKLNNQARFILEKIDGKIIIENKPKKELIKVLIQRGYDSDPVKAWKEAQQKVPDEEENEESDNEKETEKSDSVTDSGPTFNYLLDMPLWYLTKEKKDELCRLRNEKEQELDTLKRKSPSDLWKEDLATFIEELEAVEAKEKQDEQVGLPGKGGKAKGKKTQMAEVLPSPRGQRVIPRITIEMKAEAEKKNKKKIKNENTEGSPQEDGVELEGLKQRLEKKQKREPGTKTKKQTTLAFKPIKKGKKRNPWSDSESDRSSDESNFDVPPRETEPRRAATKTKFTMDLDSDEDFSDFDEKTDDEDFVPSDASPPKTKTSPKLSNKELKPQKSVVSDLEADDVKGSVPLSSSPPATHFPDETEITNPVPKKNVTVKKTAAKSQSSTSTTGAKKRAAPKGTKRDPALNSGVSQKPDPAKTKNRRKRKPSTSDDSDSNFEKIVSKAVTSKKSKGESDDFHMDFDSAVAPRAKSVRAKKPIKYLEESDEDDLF
Outline: (§3)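 Relaxation of 200 ng supercoiled pBR322 by 1 unit human topo IIα, with or without compound, at 30 °C for 30 min. Buffer: 10 mM Tris-HCl pH 7.9, 50 mM NaCl, 50 mM KCl, 5 mM MgCl₂, 1 mM EDTA, 1 mM ATP, 15 µg/mL BSA. Stopped with EDTA and run on 1% agarose gel in TAE at 25 V for 4 h. Band analysis gave inhibition ratio.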

[9] = target: DNA topoisomerase 2-alpha (Homo sapiens) (UniProt P11388); assay: Inhibition of human recombinant DNA topoisomerase 2alpha -mediated pBR322 DNA relaxation at 20 uM by gel electrophoresis; outline: as §3
[10] = test system: Nucleic Acid; assay: Induction of DNA cross linking in linearized pBR322 at 100 uM by alkaline gel electrophoresis; format: nucleic-acid assay; details: Escherichia coli
Outline: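 pBR322 was linearized with EcoRI and ethanol-precipitated, then incubated with compound for 2 h at room temperature in 10 mM Tris–HCl, 1 mM EDTA, pH 8.0. Samples ran on a denaturing 1.2% alkaline agarose gel in 50 mM NaOH, 1 mM EDTA. The gel was neutralized 1 h in 100 mM Tris, 150 mM NaCl, pH 7.6, alongside a HindIII marker.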

In the case of `O=c1c2cc3ccccc3cc2oc2cc(OCC3CO3)cc(OCC3CO3)c12` (stereo unspecified), the IC50 [1] is reported as 2.19 µM, the IC50 [2] is reported as 0.6 µM and the IC50 [3] is reported as 3.01 µM. It also gave an IC50 [4] of 1.64 µM, an IC50 [5] of 5.13 µM and an inhibition [6] of 12.3%. The inhibition [7] was 8.8%, the inhibition [8] was 60.1% and the inhibition [9] was 8.9%. For the same compound, the Activity [10] was “Active”.
`CC[C@@]1(O)C(=O)OCc2c1cc1n(c2=O)Cc2cc3ccccc3nc2-1` [CAMPTOTHECIN] showed an IC50 [1] of 0.86 µM, an IC50 [2] of 0.85 µM and an IC50 [3] of 3.57 µM. For the same compound, the IC50 [4] was 0.92 µM and the IC50 [5] was 0.065 µM.
`O=c1c2ccc3ccccc3c2oc2cc(OCC3CS3)cc(OCC3CS3)c12` (stereo unspecified) was tested, and the IC50 [1] was 25.6 µM, the IC50 [2] was > 50 µM and the IC50 [3] was 5.66 µM. For the same compound, the IC50 [4] was > 50 µM, the IC50 [5] was 37 µM and the inhibition [6] was 79%. The inhibition [7] was 56.5%, the inhibition [8] was 71.9% and the inhibition [9] was 72.7%.
`COc1cc([C@@H]2c3cc4c(cc3[C@@H](O[C@@H]3O[C@@H]5CO[C@@H](C)O[C@H]5[C@H](O)[C@H]3O)[C@H]3COC(=O)[C@H]23)OCO4)cc(OC)c1O` [ETOPOSIDE] was tested, and the IC50 [1] was 0.47 µM, the IC50 [2] was 1.42 µM and the IC50 [3] was 1.63 µM. The IC50 [4] was 2.87 µM and the IC50 [5] was 0.97 µM.
`O=c1c2ccc3ccccc3c2oc2cc(OCC3CO3)cc(OCC3CO3)c12` (stereo unspecified) showed an IC50 [1] of 24.2 µM, an IC50 [2] of 8.2 µM and an IC50 [3] of 1.29 µM. The IC50 [4] was 7.43 µM, the IC50 [5] was 5.4 µM and the inhibition [6] was 11.9%. The inhibition [7] was -0%, the inhibition [8] was 5.7% and the inhibition [9] was 0.1%. For the same compound, the Activity [10] was “Active”.
`O=c1c2c(O)cc(OCC3CO3)cc2oc2ccc3ccccc3c12` (stereo unspecified) was tested, and the IC50 [1] was > 100 µM, the IC50 [2] was 0.96 µM and the IC50 [3] was 1.4 µM. The IC50 [4] was > 50 µM, the IC50 [5] was 2.31 µM and the inhibition [6] was -0%. It also gave an inhibition [7] of 9.7%, an inhibition [8] of 3.7% and an inhibition [9] of -0%.
`O=c1c2c(O)cc(OCC3CS3)cc2oc2ccc3ccccc3c12` (stereo unspecified) was tested, and the IC50 [1] was > 100 µM, the IC50 [2] was 3.58 µM and the IC50 [3] was 8.76 µM. It also gave an IC50 [4] of 29.1 µM, an IC50 [5] of 3.48 µM and an inhibition [6] of -0%. For the same compound, the inhibition [7] was 2.4%, the inhibition [8] was 5.3% and the inhibition [9] was -0%.
`O=c1c2cc3ccccc3cc2oc2cc(OCC3CS3)cc(O)c12` (stereo unspecified) showed an IC50 [1] of 8.52 µM, an IC50 [2] of 5.4 µM and an IC50 [3] of 1.55 µM. The IC50 [4] was 14.8 µM, the IC50 [5] was 2.48 µM and the inhibition [6] was 0.5%. The inhibition [7] was -0%, the inhibition [8] was -0% and the inhibition [9] was 7.2%.
With `COc1cccc2c1C(=O)c1c(O)c3c(c(O)c1C2=O)C[C@@](O)(C(=O)CO)C[C@@H]3O[C@H]1C[C@H](N)[C@H](O)[C@H](C)O1` [DOXORUBICIN HYDROCHLORIDE] the IC50 [1] was 0.71 µM, the IC50 [2] was 0.95 µM and the IC50 [3] was 1.19 µM. The IC50 [4] was 3.15 µM and the IC50 [5] was 0.94 µM.
In the case of `O=c1c2cc3ccccc3cc2oc2cc(OCC3CS3)cc(OCC3CS3)c12` (stereo unspecified), the IC50 [1] is reported as 8.01 µM, the IC50 [2] is reported as 1.66 µM and the IC50 [3] is reported as 19.4 µM. For the same compound, the IC50 [4] was 5.16 µM, the IC50 [5] was 5.13 µM and the inhibition [6] was 4.3%. For the same compound, the inhibition [7] was -0%, the inhibition [8] was 1.9% and the inhibition [9] was 13.5%.
In the case of `O=c1c2cc3ccccc3cc2oc2cc(OCC3CO3)cc(O)c12` (stereo unspecified), the IC50 [1] is reported as > 100 µM, the IC50 [2] is reported as 2.34 µM and the IC50 [3] is reported as 36.2 µM. The IC50 [4] was 15.1 µM, the IC50 [5] was 9.4 µM and the inhibition [6] was 13.7%. It also gave an inhibition [7] of 2.6%, an inhibition [8] of -0% and an inhibition [9] of -0%.
In the case of `O=c1c2c(OCC3CO3)cc(OCC3CO3)cc2oc2ccc3ccccc3c12` (stereo unspecified), the IC50 [1] is reported as 10.2 µM, the IC50 [2] is reported as 7.38 µM and the IC50 [3] is reported as 3.44 µM. For the same compound, the IC50 [4] was > 50 µM, the IC50 [5] was 6.47 µM and the inhibition [6] was 18%. The inhibition [7] was -0%, the inhibition [8] was 1% and the inhibition [9] was -0%. The Activity [10] was “inactive”.
Compound `O=c1c2c(OCC3CS3)cc(OCC3CS3)cc2oc2ccc3ccccc3c12` (stereo unspecified) has an IC50 [1] of 24.9 µM, an IC50 [2] of 0.75 µM and an IC50 [3] of 1.32 µM. For the same compound, the IC50 [4] was 18.9 µM, the IC50 [5] was 1.85 µM and the inhibition [6] was -0%. The inhibition [7] was -0%, the inhibition [8] was 4.4% and the inhibition [9] was 8.4%.
In the case of `O=c1c2ccc3ccccc3c2oc2cc(OCC3CO3)cc(O)c12` (stereo unspecified), the IC50 [1] is reported as > 50 µM, the IC50 [2] is reported as 18.9 µM and the IC50 [3] is reported as 2.56 µM. It also gave an IC50 [4] of 0.73 µM, an IC50 [5] of 3.67 µM and an inhibition [6] of 1.7%. It also gave an inhibition [7] of 10.6%, an inhibition [8] of 9% and an inhibition [9] of 5.5%.
`O=c1c2ccc3ccccc3c2oc2cc(OCC3CS3)cc(O)c12` (stereo unspecified) was tested, and the IC50 [1] was > 50 µM, the IC50 [2] was > 50 µM and the IC50 [3] was 10.8 µM. For the same compound, the IC50 [4] was > 50 µM, the IC50 [5] was 22.6 µM and the inhibition [6] was 15.6%. For the same compound, the inhibition [7] was 2.5%, the inhibition [8] was 13.9% and the inhibition [9] was -0%.
